Bim-Bfl-1: inhibitors of Bim-Bfl-1 interaction, human. Q16548. Bead-based flow cytometry, Bim-Bfl-1 binding inhibition. inhibition, % at 10 µM. actives 0.12% (n = 190,000);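 also: 0% = wells without compound plus tracer and 100% = blocker peptide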
Target sequence (Q16548 whole entry, looked up): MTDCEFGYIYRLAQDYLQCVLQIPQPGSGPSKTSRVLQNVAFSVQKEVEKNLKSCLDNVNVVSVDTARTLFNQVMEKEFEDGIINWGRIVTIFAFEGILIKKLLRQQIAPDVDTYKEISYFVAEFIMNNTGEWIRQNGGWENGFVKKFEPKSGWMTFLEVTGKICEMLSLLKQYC
Bcl-B Bim block: inhibitors of Bim-Bcl-B interaction, human; Q9HD36; bead-based flow cytometry, Bim peptide-Bcl-B binding; inhibition, % at 10 µM; actives 0.073% (n = 190,000); AID 951;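 also: 0% = tracer peptide without compound and 100% = reference inhibitor peptide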
Bim-Bcl-W: inhibitors of Bim-Bcl-W interaction, human; inhibition, % at 10 µM; actives 0.02% (n = 190,000); Q92843; bead-based flow cytometry, Bim peptide-Bcl-W binding;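 also: 0% = bound tracer without compound and 100% = peptide blocker; higher means less fluorescent Bim peptide bound to Bcl-W beads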
Target sequence (Q92843 whole entry, looked up): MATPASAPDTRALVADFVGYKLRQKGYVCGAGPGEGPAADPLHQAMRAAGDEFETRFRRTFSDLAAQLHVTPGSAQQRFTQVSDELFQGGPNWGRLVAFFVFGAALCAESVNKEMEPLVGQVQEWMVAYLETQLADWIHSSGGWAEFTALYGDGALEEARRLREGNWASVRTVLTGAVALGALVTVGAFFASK
Bim-Bcl-2: human Bim-Bcl-2 interaction inhibition; P10415; Bead-based flow cytometry, Bim peptide-Bcl-2 binding; inhibition, % at 10 µM; actives 0.06% (n = 190,000); AID 950; in the data active = inhibition above about 40%;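 also: 0% = no compound wells with probe peptide and 100% = reference peptide inhibitor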
Target sequence (P10415 whole entry, looked up): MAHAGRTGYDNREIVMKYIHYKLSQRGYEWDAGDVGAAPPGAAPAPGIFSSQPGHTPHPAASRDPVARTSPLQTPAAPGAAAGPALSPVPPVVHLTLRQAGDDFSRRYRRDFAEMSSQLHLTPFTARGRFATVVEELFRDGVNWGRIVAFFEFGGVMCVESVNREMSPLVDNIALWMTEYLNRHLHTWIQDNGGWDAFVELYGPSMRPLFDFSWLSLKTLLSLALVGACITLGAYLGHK
Bim-Bcl-XL: inhibitors of Bim-Bcl-XL interaction, human | Bim peptide-Bcl-XL binding, bead flow cytometry, fluorescence | inhibition, % at 10 µM | actives 0.04% (n = 190,000) | AID 1007
Calb biofilm kill: mixtures killing C. albicans biofilm; C. albicans biofilm persisters + clotrimazole, fluorescence viability; primary screen in compound mixtures of four per well; inhibition, % at 7.6 µM; actives 0.02% (n = 120,000);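 active = inhibition above 30.3% in the primary screen of four-compound pools, then above 30% when the compound was retested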;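 also: compounds exposed to preformed 24 h biofilms for 48 h; 0% = untreated biofilm control and 100% = clotrimazole plus chlorhexidine kill blank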
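Probe or stimulus – Clotrimazole 50 µg/mL co-treatment · System – C. albicans biofilms · Schedule – 24 h biofilm formation, then 48 h compound exposure, 37 °C · Evaluation – percent inhibition of biofilm viability · Technique – 2-h Alamar Blue fluorescence, 535/590 nm excitation/emission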
* marks the source's active call; other numbers are inactive results. Most compounds without a hit are left out; they make up all but 0.17% or so of the library. Rule as the data show it, unless noted: active = inhibition above about 40%.

Screening CN(Cc1ccccc1)C(=O)c1[nH]cnc1C(=O)N[C@@H](CCCCNC(=O)OC(C)(C)C)C(=O)OC(C)(C)C returned Bim-Bfl-1 45.0*, Bcl-B Bim block 73.0*, Bim-Bcl-W 0.0, Bim-Bcl-2 83.0*, Bim-Bcl-XL 6.0 and Calb biofilm kill 16.2.
For COc1ccc(CCNC(=O)C(=O)N/N=C/c2cccs2)cc1OC the results were Bim-Bfl-1 -6.0, Bcl-B Bim block 1.0, Bim-Bcl-W 0.0, Bim-Bcl-2 -5.0, Bim-Bcl-XL 2.0 and Calb biofilm kill 8.2.
CCOC(=O)c1ccc(NC(=O)CSCc2ccco2)cc1 was read as Bim-Bfl-1 -8.0, Bcl-B Bim block -12.0, Bim-Bcl-W -2.0, Bim-Bcl-2 -9.0 and Bim-Bcl-XL -4.0.
For CC(C)C(NC(=O)COc1ccc2ccccc2c1)C(=O)N/N=C/C=C/c1ccccc1 (stereo unspecified) the results were Bim-Bfl-1 -1.0, Bcl-B Bim block -3.0, Bim-Bcl-W 0.0, Bim-Bcl-2 -3.0 and Bim-Bcl-XL -1.0.
Screening CCCCC(C(=O)OCC)C(N)Cc1ccc(F)cc1 (stereo unspecified) returned Bim-Bfl-1 7.0, Bcl-B Bim block 76.0*, Bim-Bcl-W 24.0, Bim-Bcl-2 58.0*, Bim-Bcl-XL 83.0* and Calb biofilm kill 18.4.
For CCOC(=O)CSC1=NC(=O)/C(=C/c2ccc(Br)cc2)S1 the results were Bim-Bfl-1 33.0, Bcl-B Bim block -5.0, Bim-Bcl-W 1.0, Bim-Bcl-2 -1.0, Bim-Bcl-XL -2.0 and Calb biofilm kill 13.4.
For Cc1[nH]c2ccccc2c1C(=O)COC(=O)c1c(-c2ccccc2Cl)noc1C the results were Bim-Bfl-1 0.0, Bcl-B Bim block -2.0, Bim-Bcl-W -2.0, Bim-Bcl-2 -3.0, Bim-Bcl-XL -8.0 and Calb biofilm kill 21.4.
`Cc1ccc(S(=O)(=O)N2CCCCC2)cc1NC(=O)COC(=O)Cc1ccc(Cl)cc1` gave Bim-Bfl-1 0.0, Bcl-B Bim block -9.0, Bim-Bcl-W 0.0, Bim-Bcl-2 -1.0, Bim-Bcl-XL -1.0 and Calb biofilm kill -6.4.
For Cc1nc2ccc(NC(=O)c3cc([N+](=O)[O-])cc([N+](=O)[O-])c3Cl)cc2s1 the results were Bim-Bfl-1 52.0*, Bcl-B Bim block 2.0, Bim-Bcl-W 6.0, Bim-Bcl-2 13.0, Bim-Bcl-XL 1.0 and Calb biofilm kill 12.9.
Screening Cc1ccc(S(=O)(=O)N2CCCCC2)cc1NC(=O)COC(=O)c1ccccc1F returned Bim-Bfl-1 48.0*, Bcl-B Bim block 74.0*, Bim-Bcl-W 8.0, Bim-Bcl-2 78.0*, Bim-Bcl-XL 11.0 and Calb biofilm kill -9.8.
For CC1CCCCN1C(=O)COc1ccccc1F (stereo unspecified) the results were Bim-Bfl-1 3.0, Bcl-B Bim block 6.0, Bim-Bcl-W 1.0, Bim-Bcl-2 2.0, Bim-Bcl-XL 0.0 and Calb biofilm kill 8.1.
For CCOC(=O)CSC1=NC(=O)/C(=C\c2ccc(OC(C)=O)cc2)S1 the results were Bim-Bfl-1 58.0*, Bcl-B Bim block 6.0, Bim-Bcl-W 9.0, Bim-Bcl-2 12.0 and Bim-Bcl-XL 2.0.
For CN1C(=O)/C(=C/c2ccc(-c3ccccc3[N+](=O)[O-])o2)SC1=Nc1ccc(Cl)c(C(=O)O)c1 the results were Bim-Bfl-1 33.0, Bcl-B Bim block 44.0*, Bim-Bcl-W 44.0*, Bim-Bcl-2 34.0, Bim-Bcl-XL 64.0* and Calb biofilm kill 4.4.
For CN(Cc1ccccc1)C(=O)CN(c1ccc(F)cc1)S(=O)(=O)c1ccc2c(c1)OCCO2 the results were Bim-Bfl-1 3.0, Bcl-B Bim block -1.0, Bim-Bcl-W -2.0, Bim-Bcl-2 1.0, Bim-Bcl-XL -1.0 and Calb biofilm kill 13.5.
Screening Cc1cccc(NS(=O)(=O)c2cc(C(=O)N3CCc4ccccc4C3)ccc2Cl)c1C returned Bim-Bfl-1 1.0, Bcl-B Bim block 0.0, Bim-Bcl-W 0.0, Bim-Bcl-2 -6.0 and Bim-Bcl-XL 1.0.
For Cc1[nH]c2ccccc2c1C(=O)COC(=O)c1c(-c2c(F)cccc2Cl)noc1C the results were Bim-Bfl-1 43.0*, Bcl-B Bim block 21.0, Bim-Bcl-W 29.0, Bim-Bcl-2 28.0, Bim-Bcl-XL 41.0* and Calb biofilm kill 12.4.
Screening CCN1/C(=C/c2ccc3cc(C)ccc3[n+]2CC)Sc2ccccc21 returned Bim-Bfl-1 14.0, Bcl-B Bim block -22.0, Bim-Bcl-W 5.0, Bim-Bcl-2 15.0, Bim-Bcl-XL 13.0 and Calb biofilm kill 14.0.
`CCOC(=O)c1c2c3c(c(Cl)ccc3[nH]c1=O)C(=O)c1ccccc1-2` gave Bim-Bfl-1 10.0, Bcl-B Bim block 20.0, Bim-Bcl-W 33.0, Bim-Bcl-2 21.0, Bim-Bcl-XL 51.0* and Calb biofilm kill 42.5.
CCOC(=O)NC(O)C(=O)c1ccc(F)cc1 (stereo unspecified) was read as Bim-Bfl-1 -3.0, Bcl-B Bim block -6.0, Bim-Bcl-W -2.0, Bim-Bcl-2 0.0, Bim-Bcl-XL -2.0 and Calb biofilm kill 17.2.
CCOC(=O)c1ccc(NC(=O)CSCCC(=O)O)cc1 was read as Bim-Bfl-1 50.0*, Bcl-B Bim block 84.0*, Bim-Bcl-W 62.0*, Bim-Bcl-2 90.0*, Bim-Bcl-XL 61.0* and Calb biofilm kill 13.2.
For Oc1c(Cl)cc(Cl)c2cccnc12 the results were Bim-Bfl-1 10.0, Bcl-B Bim block -27.0, Bim-Bcl-W 6.0, Bim-Bcl-2 7.0, Bim-Bcl-XL -2.0 and Calb biofilm kill 43.3*.
For CC(=O)OCC1OC(OC(C)=O)C(NC(=O)c2cccnc2)C(OC(C)=O)C1OC(C)=O (stereo unspecified) the results were Bim-Bfl-1 0.0, Bcl-B Bim block -3.0, Bim-Bcl-W -3.0, Bim-Bcl-2 -2.0, Bim-Bcl-XL -2.0 and Calb biofilm kill 5.6.
For Cc1ccc(C(=O)N(CCCN(C)C)c2nc3ccc(Cl)cc3s2)cc1C the results were Bim-Bfl-1 57.0*, Bcl-B Bim block 79.0*, Bim-Bcl-W 4.0, Bim-Bcl-2 82.0*, Bim-Bcl-XL 8.0 and Calb biofilm kill -4.0.
Cc1ccc2nc(NC(=O)c3ccc(OCC4CCCO4)cc3)sc2c1 (stereo unspecified) was read as Bim-Bfl-1 -2.0, Bcl-B Bim block 0.0, Bim-Bcl-W -6.0, Bim-Bcl-2 -1.0, Bim-Bcl-XL -2.0 and Calb biofilm kill -8.5.
For Cc1ccc(C2(CCNC(C)c3cccs3)CCOC(C(C)C)C2)cc1 (stereo unspecified) the results were Bim-Bfl-1 -4.0, Bcl-B Bim block -1.0, Bim-Bcl-W 1.0, Bim-Bcl-2 -5.0, Bim-Bcl-XL -1.0 and Calb biofilm kill 41.1*.
Screening CCN1/C(=C/c2ccc3cc(C)ccc3[n+]2CC)Sc2cc(C)c(C)cc21 returned Bim-Bfl-1 39.0, Bcl-B Bim block -26.0, Bim-Bcl-W 14.0, Bim-Bcl-2 40.0*, Bim-Bcl-XL 19.0 and Calb biofilm kill 32.3*.
For CN(C)CCCN(C(=O)c1ccco1)c1nc2ccc(Cl)cc2s1 the results were Bim-Bfl-1 -5.0, Bcl-B Bim block -3.0, Bim-Bcl-W 0.0, Bim-Bcl-2 -1.0, Bim-Bcl-XL 1.0 and Calb biofilm kill 13.2.
